Experimental data published in ChEMBL document CHEMBL3352265, “Potentially bioactive organotin(IV) compounds: synthesis, characterization, in vitro bioactivities and interaction with SS-DNA” (Eur J Med Chem, 2014).
Calls of active or inactive are those of the source. No cut-off for these calls is given here.

Legend:
Escherichia coli [1] = test: Antibacterial activity against Escherichia coli ATCC 15224 at 40 mg/mL after 24 hrs by disc diffusion method; type: functional
How it was run: (§1)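 Disc diffusion. Strains grown in nutrient broth at 37 °C for 24 h. 1% culture (about 10^6 CFU/mL) mixed into nutrient agar at 45 °C and poured. 4 mm paper discs received compound at 40 mg/mL stock in DMSO; final concentrations tested were […]. DMSO served as negative control, roxithromycin and cefixime as positive controls. Triplicate plates incubated at 37 °C for 24 h. Complete-inhibition zone diameter (mm) recorded as the mean of 3.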

Staphylococcus aureus [2] = test: Antibacterial activity against Staphylococcus aureus ATCC 6538 at 40 mg/mL after 24 hrs by disc diffusion method; type: functional; how it was run: as §1
Klebsiella aerogenes [3] = test: Antibacterial activity against Enterobacter aerogenes ATCC 13048 at 40 mg/mL after 24 hrs by disc diffusion method; type: functional; how it was run: as §1
Salmonella typhimurium [4] = test: Antibacterial activity against Salmonella typhimurium ATCC 14028 at 40 mg/mL after 24 hrs by disc diffusion method; type: functional; conditions: Salmonella enterica subsp. enterica serovar Typhimurium; how it was run: as §1
[5] = system: Bordetella bronchiseptica; test: Antibacterial activity against Bordetella bronchiseptica ATCC 4617 at 40 mg/mL after 24 hrs by disc diffusion method; type: functional; how it was run: as §1
Bacillus spizizenii [6] = test: Antibacterial activity against Bacillus subtilis ATCC 6633 at 40 mg/mL after 24 hrs by disc diffusion method; type: functional; how it was run: as §1
Escherichia coli [7] = test: Antibacterial activity against Escherichia coli ATCC 15224 after 18 hrs by microdilution method; type: functional
How it was run: (§2)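 Broth microdilution. Twofold dilutions in culture broth at […]. Each well inoculated with bacterial suspension (10^8 CFU/mL, about 10^5 CFU/well). Sterility control and growth control (broth plus DMSO) included. Incubated at 36 °C for 18 h, in triplicate. MIC taken as the lowest concentration inhibiting growth, given in micrograms per mL.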

Staphylococcus aureus [8] = test: Antibacterial activity against Staphylococcus aureus ATCC 6538 after 18 hrs by microdilution method; type: functional; how it was run: as §2
Klebsiella aerogenes [9] = test: Antibacterial activity against Enterobacter aerogenes ATCC 13048 after 18 hrs by microdilution method; type: functional, organism-based; how it was run: as §2
Salmonella typhimurium [10] = test: Antibacterial activity against Salmonella typhimurium ATCC 14028 after 18 hrs by microdilution method; type: functional; conditions: Salmonella enterica subsp. enterica serovar Typhimurium; how it was run: as §2
[11] = system: Bordetella bronchiseptica; test: Antibacterial activity against Bordetella bronchiseptica ATCC 4617 after 18 hrs by microdilution method; type: functional; how it was run: as §2
Bacillus spizizenii [12] = test: Antibacterial activity against Bacillus subtilis ATCC 6633 after 18 hrs by microdilution method; type: functional; how it was run: as §2
Aspergillus niger [13] = test: Antifungal activity against Aspergillus niger FCBP 0198 at 40 mg/mL after 7 days by disc diffusion method; type: functional
How it was run: (§3)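 Disc diffusion on SDA. Fungi cultured at 28 °C for 24 h. 4 mm discs received compound at 40 mg/mL stock in DMSO. DMSO served as negative control, terbinafine as positive control. Plates incubated at 28 °C for 7 days. Growth diameter (mm) measured and inhibition calculated against the negative control. MIC taken as the lowest concentration with no growth.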

Aspergillus fumigatus [14] = test: Antifungal activity against Aspergillus fumigatus FCBP 66 at 40 mg/mL after 7 days by disc diffusion method; type: functional; how it was run: as §3
Aspergillus flavus [15] = test: Antifungal activity against Aspergillus flavus FCBP 0064 at 40 mg/mL after 7 days by disc diffusion method; type: functional; how it was run: as §3
Mucor [16] = test: Antifungal activity against Mucor FCBP 0400 at 40 mg/mL after 7 days by disc diffusion method; type: functional; how it was run: as §3
Aspergillus niger [17] = test: Antifungal activity against Aspergillus niger FCBP 0198 after 7 days by disc diffusion method; type: functional, organism-based; how it was run: as §3
Aspergillus fumigatus [18] = test: Antifungal activity against Aspergillus fumigatus FCBP 66 after 7 days by disc diffusion method; type: functional, organism-based; how it was run: as §3
Aspergillus flavus [19] = test: Antifungal activity against Aspergillus flavus FCBP 0064 after 7 days by disc diffusion method; type: functional, organism-based; how it was run: as §3
Mucor [20] = test: Antifungal activity against Mucor FCBP 0400 at 40 mg/mL by disc diffusion method; type: functional, organism-based; how it was run: as §3
Artemia salina = test: Cytotoxicity in brine shrimp assessed as mortality after 24 hrs; type: functional
[21] = system: Agrobacterium tumefaciens; test: Antitumor activity against Agrobacterium tumefaciens -induced tumor at 1000 ug/ml after 21 days by potato disc bioassay technique; type: functional
How it was run: (§4)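 Potato disc assay with 48 h culture of A. tumefaciens At-10. Inoculum contained compound at […]. Red-skinned potatoes sterilized in 0.1% HgCl2; 8 mm × 4 mm discs placed ten per 1.5% agar plate, […] each. Incubated at 28 °C in the dark for 21 days, in triplicate. Discs stained with Lugol's and tumors counted. Percent inhibition calculated against the negative control.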

[22] = system: Agrobacterium tumefaciens; test: Antitumor activity against Agrobacterium tumefaciens -induced tumor at 100 ug/ml after 21 days by potato disc bioassay technique; type: functional; how it was run: as §4
[23] = system: Agrobacterium tumefaciens; test: Antitumor activity against Agrobacterium tumefaciens -induced tumor at 10 ug/ml after 21 days by potato disc bioassay technique; type: functional; how it was run: as §4
Escherichia coli [24] = test: Induction of Escherichia coli pBR322 DNA damage assessed as open circular form at 1000 ug/ml after 60 mins by gel electrophoresis
Escherichia coli [25] = test: Induction of Escherichia coli pBR322 DNA damage assessed as open circular form at 100 ug/ml after 60 mins by gel electrophoresis
Escherichia coli [26] = test: Induction of Escherichia coli pBR322 DNA damage assessed as open circular form at 10 ug/ml after 60 mins by gel electrophoresis
Escherichia coli [27] = test: Induction of Escherichia coli pBR322 DNA damage assessed as open circular form at 1 ug/ml after 60 mins by gel electrophoresis

## Di-tert-butylstannanediyl bis[4-(2-methoxyphenylamino)-4-oxobutanoate]
Escherichia coli [1]
  inhibition zone (IZ): 24 mm
Staphylococcus aureus [2]
  inhibition zone (IZ): 17 mm
Klebsiella aerogenes [3]
  inhibition zone (IZ): 40 mm
Salmonella typhimurium [4]
  inhibition zone (IZ): 26 mm
[5]
  inhibition zone (IZ): 30 mm
Bacillus spizizenii [6]
  inhibition zone (IZ): 40 mm
Escherichia coli [7]
  MIC: 12.5 µg/mL
Staphylococcus aureus [8]
  MIC: 12.5 µg/mL
Klebsiella aerogenes [9]
  MIC: 6.25 µg/mL
Salmonella typhimurium [10]
  MIC: 6.25 µg/mL
[11]
  MIC: 12.5 µg/mL
Bacillus spizizenii [12]
  MIC: 12.5 µg/mL
Aspergillus niger [13]
  inhibition zone (IZ): 24 mm
Aspergillus fumigatus [14]
  inhibition zone (IZ): 18 mm
Aspergillus flavus [15]
  inhibition zone (IZ): 20 mm
Mucor [16]
  inhibition zone (IZ): 14 mm
Aspergillus niger [17]
  MIC: 100 µg/mL
Aspergillus fumigatus [18]
  MIC: 100 µg/mL
Aspergillus flavus [19]
  MIC: 100 µg/mL
Mucor [20]
  MIC: 100 µg/mL
Artemia salina
  LD50: 3.11 µg/mL
[21]
  Activity: 92.4%
[22]
  Activity: 71.5%
[23]
  Activity: 53.4%
Escherichia coli [24]
  Activity: Active
Escherichia coli [25]
  Activity: Active
Escherichia coli [26]
  Activity: Active
Escherichia coli [27]
  Activity: Active

## N-[(2-methoxyphenyl)]-4-oxo-4-[(tricyclohexylstannyl)oxy]butanamide
Escherichia coli [1]
  inhibition zone (IZ): 9 mm
Staphylococcus aureus [2]
  inhibition zone (IZ): 0 mm
Klebsiella aerogenes [3]
  inhibition zone (IZ): 0 mm
Salmonella typhimurium [4]
  inhibition zone (IZ): 8 mm
[5]
  inhibition zone (IZ): 0 mm
Bacillus spizizenii [6]
  inhibition zone (IZ): 0 mm
Escherichia coli [7]
  MIC: 200 µg/mL
Salmonella typhimurium [10]
  MIC: 200 µg/mL
Aspergillus niger [13]
  inhibition zone (IZ): 0 mm
Aspergillus fumigatus [14]
  inhibition zone (IZ): 16 mm
Aspergillus flavus [15]
  inhibition zone (IZ): 18 mm
Mucor [16]
  inhibition zone (IZ): 18 mm
Aspergillus niger [17]
  MIC: 200 µg/mL
Aspergillus fumigatus [18]
  MIC: 150 µg/mL
Aspergillus flavus [19]
  MIC: 150 µg/mL
Mucor [20]
  MIC: 150 µg/mL
Artemia salina
  LD50: 0.493 µg/mL
[21]
  Activity: 80.9%
[22]
  Activity: 57.4%
[23]
  Activity: 36.5%
Escherichia coli [24]
  Activity: inactive
Escherichia coli [25]
  Activity: inactive
Escherichia coli [26]
  Activity: inactive
Escherichia coli [27]
  Activity: inactive

## N-[(2-methoxyphenyl)]-4-oxo-4-[(tribenzylstannyl)oxy]butanamide
Escherichia coli [1]
  inhibition zone (IZ): 16 mm
Staphylococcus aureus [2]
  inhibition zone (IZ): 17 mm
Klebsiella aerogenes [3]
  inhibition zone (IZ): 13 mm
Salmonella typhimurium [4]
  inhibition zone (IZ): 15 mm
[5]
  inhibition zone (IZ): 13 mm
Bacillus spizizenii [6]
  inhibition zone (IZ): 13 mm
Escherichia coli [7]
  MIC: 50 µg/mL
Staphylococcus aureus [8]
  MIC: 100 µg/mL
Klebsiella aerogenes [9]
  MIC: 150 µg/mL
Salmonella typhimurium [10]
  MIC: 200 µg/mL
[11]
  MIC: 100 µg/mL
Bacillus spizizenii [12]
  MIC: 200 µg/mL
Aspergillus niger [13]
  inhibition zone (IZ): 15 mm
Aspergillus fumigatus [14]
  inhibition zone (IZ): 15 mm
Aspergillus flavus [15]
  inhibition zone (IZ): 12 mm
Mucor [16]
  inhibition zone (IZ): 12 mm
Aspergillus niger [17]
  MIC: 150 µg/mL
Aspergillus fumigatus [18]
  MIC: 150 µg/mL
Aspergillus flavus [19]
  MIC: 200 µg/mL
Mucor [20]
  MIC: 200 µg/mL
Artemia salina
  LD50: 0.793 µg/mL
[21]
  Activity: 76.1%
[22]
  Activity: 62%
[23]
  Activity: 20.3%
Escherichia coli [24]
  Activity: Active
Escherichia coli [25]
  Activity: Active
Escherichia coli [26]
  Activity: Active
Escherichia coli [27]
  Activity: Active
